Several values for one entry are separate records, joined by “and”; a condition that tells them apart may be missing. Equal values may be shown once. Entries after “also recorded” stand apart in the source; their conditions may differ.
Columns and labels:
PvENT1 [1] = molecular target: T1, PvENT1 (Plasmodium vivax, UniProt A5K8B0); assay: Inhibition of [3H]uridine uptake into PvENT1-expressing yeast; type: cell-based; details: for fold lower IC50 of PvENT1 than PfENT1: PvENT1 vs PfENT1
T1 sequence (A5K8B0 1-416): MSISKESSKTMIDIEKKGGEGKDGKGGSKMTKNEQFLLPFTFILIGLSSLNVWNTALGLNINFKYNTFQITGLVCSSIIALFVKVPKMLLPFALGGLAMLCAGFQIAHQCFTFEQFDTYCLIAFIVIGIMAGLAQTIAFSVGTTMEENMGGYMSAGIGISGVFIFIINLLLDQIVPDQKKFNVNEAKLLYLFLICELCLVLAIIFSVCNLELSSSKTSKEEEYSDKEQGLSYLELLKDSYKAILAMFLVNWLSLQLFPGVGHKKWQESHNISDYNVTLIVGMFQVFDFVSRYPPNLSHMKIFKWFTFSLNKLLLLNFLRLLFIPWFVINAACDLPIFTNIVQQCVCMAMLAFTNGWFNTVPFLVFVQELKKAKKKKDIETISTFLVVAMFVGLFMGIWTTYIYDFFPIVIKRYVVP

PvENT1 [2] = molecular target: T1, PvENT1; assay: Inhibition of [3H]adenosine uptake into PvENT1-expressing yeast; type: cell-based
[3] = system: PvENT1-expressing purine auxotrophic yeast; assay: Growth of PvENT1-expressing purine auxotrophic yeast with a sole purine source; type: cell-based; details: Saccharomyces cerevisiae, read-out: growth EC50
Method in brief: (§1)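 Yeast strain was MATa his3Δ1 leu2Δ0 met15Δ0 ura3Δ0 fui1Δ::KanMX4 ade2Δ::hphNT1 carrying pCM189 (empty or PvENT1). Cells grown to mid-log in SDM-adenine were washed three times in water, diluted to 4 × 10^6 cells/mL, and added 1:1 to adenine or adenosine serially diluted in 2× purine-free SDM.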

[4] = system: empty vector (EV) purine auxotrophic yeast; assay: Growth of empty vector; type: cell-based, Saccharomyces cerevisiae
Method in brief: as §1

PfENT1 = details: read-out: PfENT1 IC50; ref Riegelhaupt et al., 2010a; cited from earlier work
hENT1 = details: ref Griffiths et al., 1997, Baldwin et al., 2004, cited from earlier work
[5] = IC50 for inhibition of [^3H]Adenosine by indicated pyrimidine, 50 nM [3H]adenosine, 15 min, PvENT1-expressing yeast, mean ± SD
[6] = [^3H]Adenosine uptake inhibition IC50, hENT1 inhibitors and toxic purine analogs, 50 nM [3H]adenosine, concentrations up to 20 mM, mean ± SD, n = 3
[7] = IC50 for inhibition of [^3H]Uridine by indicated purine, 250 nM [3H]uridine, 15 min, PvENT1-expressing yeast, mean ± SD
[8] = IC50 for inhibition of [^3H]substrate uptake by the indicated purine, WT, Table 4, WT PvENT1, radiolabel [3H]adenosine (#)
[9] = hENT1 inhibitors and toxic purine analogs, 50 nM [3H]adenosine, concentrations up to 20 mM, mean ± SD, n = 3
[10] = read-out: [^3H]Adenosine uptake inhibition IC50, hENT1 inhibitors and toxic purine analogs, 50 nM [3H]adenosine, concentrations up to 20 mM, mean ± SD, n = 3

Compound Nc1nc2c(ncn2[C@H]2C[C@H](O)[C@@H](CO)O2)c(=O)[nH]1 [2-deoxyguanosine] has an IC50 (PvENT1 [1]; read-out: IC50 for inhibition of [^3H]Uridine by indicated purine, 250 nM [3H]uridine, 15 min, PvENT1-expressing yeast, mean ± SD) of 20.5 ± 4.8 µM.

O=c1[nH]c(=O)n([C@@H]2O[C@H](CO)[C@@H](O)[C@H]2O)cc1F [5-Fluorouridine (5-FUrd), 5-Fluorouridine] showed an IC50 (PvENT1 [2]; [5]) of 1770 ± 302 µM and an IC50 (PvENT1 [2]; IC50 for inhibition of [^3H]adenosine uptake, 50 nM [3H]adenosine) of 1700 µM.

In the case of Sc1ncnc2nc[nH]c12 [6-mercaptopurine], the IC50 (PvENT1 [2]; [6]) is reported as 160 µM and 158 µM.

Compound Nc1ncnc2[nH]cnc12 [Adenine] has an EC50 [3] of 27 ± 2 µM, an EC50 ([4]; Saccharomyces cerevisiae, read-out: growth EC50) of 39 ± 2 µM and an IC50 (PvENT1 [1]; [7]) of 1430 ± 736 µM. For the same compound, the “IC50 of nucleobase relative to the corresponding nucleoside” value (PvENT1 [1]; PvENT1-expressing yeast) was “one order of magnitude higher”.

In the case of Nc1ncnc2c1ncn2[C@@H]1O[C@H](CO)[C@@H](O)[C@H]1O [Adenosine], the IC50 (PfENT1) is given as about 650 µM, the EC50 [3] is given as 394 ± 85 µM and the “growth EC50” value ([4]; EV yeast, liquid media, sole purine source) is given as “failed to grow”. For the same compound, the IC50 (PvENT1 [1]; [7]) was 142 ± 34 µM, the IC50 (PvENT1 [1]; IC50 for inhibition of [^3H]substrate uptake by the indicated purine, WT, Table 4, WT PvENT1, radiolabel [3H]uridine) was 167 ± 52 µM and the “fold lower IC50 of PvENT1 than PfENT1” value (PvENT1 [1]) was 4–5 fold.

In the case of Nc1cc[nH]c(=O)n1 [Cytosine], the IC50 (PvENT1 [2]; [5]) is reported as 6140 ± 1030 µM and the “effect on radiolabel uptake into PvENT1-expressing yeast (in words)” value (PvENT1 [2]; [3H]adenosine uptake for pyrimidines) is reported as “slight inhibition”.

For OCCN(CCO)c1nc(N2CCCCC2)c2nc(N(CCO)CCO)nc(N3CCCCC3)c2n1 [Dipyridamole, dipyridamole], the “concentration range inhibiting hENT1” value (hENT1) is listed as 5 to 20 nM, the “PvENT1 IC50 relative to hENT1” value (PvENT1 [2]; PvENT1 vs human ENT1) is listed as 1000 fold and the IC50 (PvENT1 [2]; [6]) is listed as ~40 µM and 40 µM.

Nc1nc2nc[nH]c2c(=O)[nH]1 [Guanine] showed an IC50 (PvENT1 [1]; [7]) of 6340 ± 2950 µM.

For Nc1nc2c(ncn2[C@@H]2O[C@H](CO)[C@@H](O)[C@H]2O)c(=O)[nH]1 [Guanosine], the IC50 (PvENT1 [1]; [7]) was 14.9 ± 1.4 µM.

In the case of O=c1[nH]cnc2nc[nH]c12 [Hypoxanthine], the IC50 (PfENT1) is given as about 480 µM, the IC50 (PvENT1 [1]; [7]) is given as 99 ± 30 µM and the “fold lower IC50 of PvENT1 than PfENT1” value (PvENT1 [1]) is given as 4–5 fold. For the same compound, the IC50 (PvENT1 [2]; [8]) was 141 ± 24 µM.

For OC[C@H]1O[C@@H](n2cnc3c(O)ncnc32)[C@H](O)[C@@H]1O [Inosine], the IC50 (PvENT1 [1]; [7]) was 3.8 ± 1.4 µM and the IC50 (PvENT1 [2]; [8]) was 5 ± 4 µM.

In the case of O=[N+]([O-])c1ccc(CSc2ncnc3c2ncn3C2OC(CO)C(O)C2O)cc1 (stereo not drawn) [NBMPR, 4-nitrobenzylthioinosine], the “concentrations inhibiting hENT1” value (hENT1; in words) is given as “sub-nanomolar”, the “[^3H]Adenosine uptake inhibition IC50” value (PvENT1 [2]; [9]) is given as “did not inhibit; also recorded: not sensitive” and the “[^3H]Adenosine uptake inhibition IC50” value (PvENT1 [2]; hENT1 inhibitors and toxic purine analogs, 50 nM [3H]adenosine, concentrations up to 20 mM, mean ± SD, n = 3, listed as 4-nitrobenzylthioinosine (NBMPR)) is given as “no effect”. For the same compound, the IC50 (PvENT1 [2]; [10]) was over 20000 µM.

For Cc1cn([C@H]2C[C@H](O)[C@@H](CO)O2)c(=O)[nH]c1=O [Thymidine], the IC50 (PvENT1 [2]; [5]) was 183 ± 53 µM.

In the case of Cc1c[nH]c(=O)[nH]c1=O [Thymine], the IC50 (PvENT1 [2]; [5]) is reported as 564 ± 145 µM.

With Nc1ncnc2c1ccn2[C@@H]1O[C@H](CO)[C@@H](O)[C@H]1O [Tubercidin, tubercidin (7-deaza-adenosine)] the “[^3H]Adenosine uptake inhibition IC50” value (PvENT1 [2]; [9]) was “failed to inhibit” and the IC50 (PvENT1 [2]; [10]) was over 20000 µM.

O=c1cc[nH]c(=O)[nH]1 [Uracil] gave an IC50 (PvENT1 [2]; [5]) of 3390 ± 1170 µM.

O=c1ccn([C@@H]2O[C@H](CO)[C@@H](O)[C@H]2O)c(=O)[nH]1 [Uridine] gave an IC50 (PvENT1 [2]; [5]) of 1730 ± 809 µM.

For O=c1[nH]c(=O)c2[nH]cnc2[nH]1 [Xanthine], the IC50 (PvENT1 [1]; [7]) was 2550 ± 189 µM.

Work on O=c1[nH]c(=O)c2ncn([C@@H]3O[C@H](CO)[C@@H](O)[C@H]3O)c2[nH]1 [Xanthosine] yielded an IC50 (PvENT1 [1]; [7]) of 4310 ± 2870 µM.

Source: publication PMC4706624 (International Journal for Parasitology: Drugs and Drug …, 2015)
